Screening data as filed in PubChem BioAssay.
A selection: hits, their analogues and other compounds. The true share with any hit is near 2.3%.
TRPC6 inh: mouse TRPC6 channel inhibitors, primary screen, cell-based, HEK293, membrane potential dye. 310,000 tested, 1.1% active. Short transient receptor potential channel 6 (Mus musculus), Q61143. ACh-evoked depolarization; active compounds read low. B-score at 10 µM;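 active = B-score under library mean minus 3 SD, initial fluorescence not abnormally high, positive integrated signal ratio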;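 also: B-score derived from integrated fluorescence ratio over the kinetic read; more negative B-score means stronger inhibition of depolarization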
TRPC6 act: mouse TRPC6 channel activators, primary screen, cell-based, HEK293, membrane potential dye. Short transient receptor potential channel 6 (Mus musculus), Q61143. 310,000 tested, 0.13% active. B-score at 10 µM. HEK293-TRPC6 membrane potential dye fluorescence; active compounds read high;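 active = B-score of the integrated fluorescence ratio above library mean plus 3 SD, and starting fluorescence ratio within library mean plus 5 SD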;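 also: higher score means more depolarization so channel activation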
TRPC4 block: inhibitors of mouse TRPC4 channel, primary screen, Fluo4 calcium, HEK293 TRPC4beta/mu-opioid cells. B-score at 10 µM. 300,000 tested, 0.39% active. AID 2247, 2010. Short transient receptor potential channel 4 (Mus musculus), Q9QUQ5. DAMGO-evoked Fluo4 calcium flux; active compounds read low;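 active = B-score over 3 SD under the library average, no early fluorescence shift, positive overall ratio signal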
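Assay system: Stable TRPC4beta/mu-opioid receptor HEK293 cells | Reagent: DAMGO in two steps, submaximal then maximal | Compound dosing: Single concentration per test compound | Signal: Fluo4 Ca2+ flux fluorescence | Evaluation: Per-well B score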
TRPC4 potent: positive allosteric modulators of TRPC4, primary screen, cell-based, mouse TRPC4beta, HEK293 mu-opioid, Fluo-4 calcium | Short transient receptor potential channel 4 (Mus musculus), Q9QUQ5 | DAMGO EC20, Fluo-4 Ca2+ flux; active compounds read high | B-score at 10 µM | 310,000 tested, 0.42% active | AID 2227, 2009;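 active = B-score of calcium response area above 5 SD of library B-scores, with initial fluorescence ratio within 5 SD of library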
TRPC4 agonist: activators of mouse TRPC4 channel, primary screen, Fluo4 calcium, HEK293 TRPC4beta/mu-opioid cells; Fluo4 calcium fluorescence; active compounds read high; B-score at 10 µM; 310,000 tested, 0.49% active;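 active = B-score above 5 SD of library B-scores, and initial fluorescence ratio not above library mean plus 5 SD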;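 also: positive B-score marks a calcium rise read as TRPC4 activation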
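Assay system – TRPC4beta and mu-opioid receptor HEK293 stable cells · Measured by – Fluo4 fluorescence, kinetic · Schedule – dye loading 45 min room temperature, 110 s kinetic read · Read-out – B-scored integrated calcium fluorescence ratio · Controls – buffer and maximal DAMGO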
TRPC4 sel inh 2: second check of whether TRPC6 inhibitors also affect mouse TRPC4 | 920 tested, 42% active | HEK293 TRPC4/MOR, membrane potential dye fluorescence; channel activated by saturating DAMGO dose | AID 2776 | shares compounds with TRPC6 inh | inhibition, % at 10 µM;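 active = compounds whose fluorescence signal differed from control wells by over 3 SD, either direction, in both duplicate plates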
TRPC4 spec: mouse TRPC4 modulation by TRPC6 hits, confirmation, selectivity assay for TRPC6 inhibitor project, cell-based, HEK293 TRPC4/mu-opioid, membrane potential dye. membrane potential fluorescence. activity change, negative = inhibition, % at 10 µM. 920 tested, 61% active. shares compounds with TRPC6 inh. AID 2777, 2010;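 active = rise or fall in signal beyond 3 SD of buffer-only wells in both replicate plates, either sign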;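 also: integrated kinetic ratio of fluorescence range over baseline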
HEK293 MPD ctr 2-1: nonspecific membrane potential effects, parental HEK293, confirmation, counter-screen for TRPC6 inhibitor project, cell-based, second counter screen | signal change vs control, % at 10 µM | shares compounds with TRPC6 inh | 920 tested, 31% active | parental HEK293 membrane potential dye fluorescence; maximal acetylcholine challenge after compound addition;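 active = membrane potential signal moving either way by over 3 SD of the maximum-effect control, in both duplicate plates, meaning non-specific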
HEK293 MPD ctr-1: membrane potential modulation in parental HEK293, confirmation, counter-screen for TRPC6 inhibitor project, cell-based; shares compounds with TRPC6 inh; 920 tested, 60% active; AID 2780, 2010; parental HEK293 membrane potential dye fluorescence; membrane potential signal change, % at 10 µM;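 active = membrane potential signal shifting up or down by more than 3 SD of buffer-only wells, on both duplicate plates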
HEK293 MPD ctr-2: parental HEK293 membrane potential modulation, confirmation, counter-screen for TRPC6 modulator project, cell-based; shares compounds with TRPC6 inh; membrane potential dye fluorescence; membrane potential signal change, % at 10 µM; 2,400 tested, 51% active; AID 488924, 2010;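 active = membrane potential signal moves up or down beyond 5 SD from buffer-only wells, on both duplicate plates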
HEK293 MPD ctr 2-2: parental HEK293 nonspecific activity of TRPC6 modulators, second screen; shares compounds with TRPC6 inh; membrane potential dye fluorescence; after compound, maximal acetylcholine stimulation; inhibition, % at 10 µM; 2,400 tested, 14% active;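 active = membrane potential signal drops by more than 5 SD from the mean control signal, in both duplicate plates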
TRPC4/MOR mod: TRPC4 modulation by TRPC6 hit compounds, confirmation, selectivity assay for TRPC6 modulator project, cell-based, HEK293 TRPC4/mu-opioid, membrane potential dye, mouse. percent change from control (negative = decrease, positive = increase), % at 10 µM. shares compounds with TRPC6 inh. 2,400 tested, 69% active. membrane potential fluorescence. AID 488927, 2010;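 active = membrane potential signal moved up or down beyond 5 SD of buffer control wells, in both duplicate plates, actives on both sides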
TRPC4/MOR inh 2: second check of whether TRPC6 modulators also affect mouse TRPC4; shares compounds with TRPC6 inh; HEK293 TRPC4/mu-opioid, membrane potential dye fluorescence; stimulated with maximal-effect DAMGO; inhibition, % at 10 µM; 2,400 tested, 55% active;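 active = drop in membrane potential signal beyond 5 SD of the control wells in both duplicate plates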;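 also: TRPC4 counter screen for TRPC6 hits run under conditions tuned for TRPC6 not TRPC4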
TRPC6 inh conf: mouse TRPC6 channel inhibitors, confirmation, HEK293 cells, membrane potential dye, duplicate. shares compounds with TRPC6 inh. ACh-evoked depolarization. inhibition, % at 10 µM. 3,300 tested, 43% active. AID 488960, 2010;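 active = fluorescence ratio falls more than 5 SD below the full-stimulation control mean, in both duplicate runs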;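 also: integrated fluorescence ratio of peak minus minimum over baseline after agonist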
TRPC6 act conf: mouse TRPC6 channel activators, confirmation, HEK293 cells, membrane potential dye, duplicate; HEK293-TRPC6 membrane potential dye fluorescence, FDSS; AID 488961, 2010; shares compounds with TRPC6 inh; activation, % at 10 µM; 2,800 tested, 11% active;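 active = ratio signal rise beyond 5 SD above unstimulated control wells' mean, seen in both duplicate runs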
Numbers stand for hits; - = inactive; . = no result shown.

SMILES	TRPC6 inh	TRPC6 act	TRPC4 block	TRPC4 potent	TRPC4 agonist	HEK293 MPD ctr-2	HEK293 MPD ctr 2-2	TRPC4/MOR mod	TRPC4/MOR inh 2	TRPC6 inh conf	TRPC6 act conf	others
CCOC(=O)C1=C(c2ccccc2)NC(=O)NC1c1ccc(O)c(OCC)c1 (stereo not drawn)	-	-	-	-	-	.	.	.	.	.	.
O=C1CC(c2ccc(Cl)c(Cl)c2)CC(O)=C1C=NCCN1CCNCC1 (stereo not drawn)	-5.9	-	-	-	-	-	-	9.5%	-	-	.
C=CCN(CC=C)C(=O)CN1C(=O)NC(c2ccccc2)(c2ccccc2)C1=O	-	-	-	-	-	.	.	.	.	.	.
O=[N+]([O-])c1ccc2nc(-c3ccncc3)[nH]c2c1	-6.4	-	-	-	-	-304%	60%	-52%	36%	-	-
CC(NS(=O)(=O)c1ccc(Br)s1)c1ccccc1 (stereo not drawn)	-	-	-	-	-	.	.	.	.	.	.
CC(C)C(Sc1nc(-c2ccccc2)cc(-c2ccccc2)c1C#N)C(=O)O (stereo not drawn)	-	13	-	-	-	355%	-	66%	-	-	126%
CN(C)CCCN(C(=O)c1cccs1)c1nc2cc3c(cc2s1)OCO3	-9.7	-	-8	-	-	-	-	-19%	64%	42%	-
CCOc1ccccc1N1CCN(S(=O)(=O)c2ccc(F)c(F)c2)CC1	-	-	-	-	-	.	.	.	.	.	.
COc1ccc(/C=N/Nc2nc(N3CCCC3)nc(N3CCCC3)n2)cc1O	-5.5	-	-	-	-	-	-	-	-	-	-
CCOC(=O)c1nnn(-c2nc(OC)nc(N3CCCC3)n2)c1-c1ccccc1	-	-	-	-	-	.	.	.	.	.	.
